In ChEMBL document CHEMBL1148046, “Marine alkaloids, 15. Two alkaloids, flustramine E and debromoflustramine B, from the marine bryozoan Flustra foliacea” (1994):
Active and inactive are the calls of the source. The calls are words filed in the database; no cut-off is given here.

What was measured:
Botrytis cinerea [1] = assay: Antimicrobial activity against Botrytis cinerea at 100 ppm; assay type: functional; conditions: read-out: IZ
Globisporangium ultimum = assay: Antimicrobial activity against Pythium ultimum at 1000 ppm; assay type: functional, organism-based
Method in brief: (§1)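 Compound applied at 1000 ppm in DMSO to each bacterial, fungal or oomycete test organism; activity read as the diameter of the growth-inhibition zone in mm.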

Aspergillus niger = assay: Antimicrobial activity against Aspergillus niger at 1000 ppm; assay type: functional, organism-based; method in brief: as §1
Rhizoctonia solani [2] = assay: Antimicrobial activity against Rhizoctonia solani at 1000 ppm; assay type: functional; conditions: read-out: IZ; method in brief: as §1
Fusarium oxysporum [3] = assay: Antimicrobial activity against Fusarium oxysporum at 100 ppm; assay type: functional, organism-based
Rhizoctonia solani [4] = assay: Antimicrobial activity against Rhizoctonia solani at 100 ppm; assay type: functional; conditions: read-out: IZ
Saccharomyces cerevisiae [5] = assay: Antimicrobial activity against Saccharomyces cerevisiae at 100 ppm; assay type: functional, organism-based
Fusarium oxysporum [6] = assay: Antimicrobial activity against Fusarium oxysporum at 1000 ppm; assay type: functional; conditions: read-out: IZ; method in brief: as §1
Botrytis cinerea [7] = assay: Antimicrobial activity against Botrytis cinerea at 1000 ppm; assay type: functional; conditions: read-out: IZ; method in brief: as §1
Bacillus subtilis [8] = assay: Antimicrobial activity against Bacillus subtilis at 100 ppm; assay type: functional, organism-based
Pseudomonas aeruginosa = assay: Antimicrobial activity against Pseudomonas aeruginosa at 1000 ppm; assay type: functional, organism-based; method in brief: as §1
Botrytis cinerea [9] = assay: Antimicrobial activity against Botrytis cinerea at 10 ppm; assay type: functional; conditions: read-out: IZ
Saccharomyces cerevisiae [10] = assay: Antimicrobial activity against Saccharomyces cerevisiae at 1000 ppm; assay type: functional; conditions: read-out: IZ; method in brief: as §1
Rhizoctonia solani [11] = assay: Antimicrobial activity against Rhizoctonia solani at 10 ppm; assay type: functional; conditions: read-out: IZ
Bacillus subtilis [12] = assay: Antimicrobial activity against Bacillus subtilis at 1000 ppm; assay type: functional; conditions: read-out: IZ; method in brief: as §1

CC(C)=CC[C@@]12CCN(C)[C@@H]1Nc1cc(Br)ccc12 (relative stereo) [FLUSTRAMINE E]
zone of inhibition at 100 ppm (Botrytis cinerea [1]): 25 mm | Activity (Globisporangium ultimum): inactive | Activity (Aspergillus niger): inactive | zone of inhibition at 1000 ppm (Rhizoctonia solani [2]): 10 mm | Activity (Fusarium oxysporum [3]): inactive | zone of inhibition at 100 ppm (Rhizoctonia solani [4]): 9 mm | Activity (Saccharomyces cerevisiae [5]): inactive | zone of inhibition at 1000 ppm (Fusarium oxysporum [6]): 10 mm | zone of inhibition at 1000 ppm (Botrytis cinerea [7]): 27 mm | Activity (Bacillus subtilis [8]): inactive | Activity (Pseudomonas aeruginosa): inactive | zone of inhibition at 10 ppm (Botrytis cinerea [9]): 21 mm | zone of inhibition at 1000 ppm (Saccharomyces cerevisiae [10]): 14 mm | zone of inhibition at 10 ppm (Rhizoctonia solani [11]): 9 mm | zone of inhibition at 1000 ppm (Bacillus subtilis [12]): 12 mm
